# Results taken from ChEMBL document CHEMBL4028892, “Discovery of a 1-Methyl-3,4-dihydronaphthalene-Based Sphingosine-1-Phosphate (S1P) Receptor Agonist Ceralifimod (ONO-4641). A S1P1 and S1P5 Selective Agonist for the Treatment of Autoimmune Diseases” (J Med Chem, 2017).
# pEC50, pKi: −log10 of the molar value. Active and inactive are the calls of the source. No cut-off for these calls is given here.
# Experiments:
# [1] = biological target: Sphingosine 1-phosphate receptor 3 (Homo sapiens, UniProt Q99500); test: Agonist activity at human S1P3 receptor expressed in CHO-K1 cells assessed as increase in S1P-stimulated calcium influx preincubated for 5 mins followed by S1P stimulation measured every 3 secs by fluorescence method; format: cell-based
# Homo sapiens = organism: Homo sapiens; test: Selectivity ratio of EC50 for human S1P3 receptor to EC50 for human S1P1 receptor
# How it was run: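 Fura2 Ca2+ assay in CHO-K1 cells stably expressing human S1P1 or S1P3. Cells were loaded with 5 μM Fura2-AM in Ham's F12 (10% FBS, 20 mM HEPES pH 7.4, 2.5 mM probenecid) for 60 min at 37 °C, then washed. After a 30 s baseline, compound was added (0.1 nM–30 μM final, DMSO), then 100 nM S1P 5 min later. Ratio read every 3 s (ex 340/380, em 500 nm). Increase ratio (%) = B/A×100 against the DMSO-well S1P peak; EC50 taken from the concentration series; mean of ≥2 data points.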
# [2] = biological target: T1, Sphingosine 1-phosphate receptor 2 (Homo sapiens, UniProt O95136); test: Agonist activity at human S1P2 receptor expressed in CHO-K1 cells assessed as increase in S1P-stimulated calcium influx preincubated for 5 mins followed by S1P stimulation measured every 3 secs by fluorescence method; format: functional, cell-based
# [3] = biological target: T2, Sphingosine 1-phosphate receptor 5 (Homo sapiens, UniProt Q9H228); test: Agonist activity at human S1P5 receptor expressed in CHO-K1 cells assessed as inhibition of forskolin-stimulated cAMP accumulation after 30 mins by ELISA; format: functional, cell-based
# Mus musculus = test: Decrease in peripheral lymphocyte levels in po dosed BALB/c mouse at 24 hrs by automated hematology analyzer; format: functional
# How it was run: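 Compound given orally to 6-week-old male BALB/c mice. At 4 or 24 h, blood was taken from the abdominal aorta under ether anaesthesia and lymphocytes counted on an automated haematology analyser. Counts expressed as % of the vehicle-group mean; ED50 is the dose lowering counts to 50%. One experiment, five mice.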
# [4] = Total clearance in Crl:CD(SD) rat at 0.1 mg/kg, iv by LC-MS/MS analysis; format: ADME, organism-based; conditions: in vivo
# How it was run: (§1)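 Single intravenous or oral dose of 0.1 mg/kg to male Crl:CD(SD) rats and to monkeys. Values are means of three animals with SD.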
# [5] = AUC (infinity) in Crl:CD(SD) rat at 0.1 mg/kg, po by LC-MS/MS analysis; format: ADME, organism-based; design: dose 0.1 mg/kg, time infinity, route oral; conditions: in vivo; how it was run: as §1
# [6] = AUC (infinity) in cynomolgus monkey at 0.1 mg/kg, iv by LC-MS/MS analysis; format: ADME, organism-based, Macaca fascicularis; design: dose 0.1 mg/kg, time infinity, route intravenous; conditions: in vivo; how it was run: as §1
# [7] = AUC (infinity) in cynomolgus monkey at 0.1 mg/kg, po by LC-MS/MS analysis; format: ADME, organism-based, Macaca fascicularis; design: dose 0.1 mg/kg, route oral, time infinity; conditions: in vivo; how it was run: as §1
# [8] = Cmax in Crl:CD(SD) rat at 0.1 mg/kg, po by LC-MS/MS analysis; format: ADME, organism-based; design: dose 0.1 mg/kg, route oral; conditions: in vivo; how it was run: as §1
# [9] = Cmax in cynomolgus monkey at 0.1 mg/kg, po by LC-MS/MS analysis; format: ADME, organism-based, Macaca fascicularis; design: dose 0.1 mg/kg, route oral; conditions: in vivo; how it was run: as §1
# [10] = Total clearance in cynomolgus monkey at 0.1 mg/kg, iv by LC-MS/MS analysis; format: ADME, organism-based, Macaca fascicularis; conditions: in vivo; how it was run: as §1
# [11] = Half life in Crl:CD(SD) rat at 0.1 mg/kg, iv by LC-MS/MS analysis; format: ADME, organism-based; conditions: in vivo; how it was run: as §1
# [12] = Half life in Crl:CD(SD) rat at 0.1 mg/kg, po by LC-MS/MS analysis; format: ADME, organism-based; conditions: in vivo; how it was run: as §1
# [13] = Half life in cynomolgus monkey at 0.1 mg/kg, iv by LC-MS/MS analysis; format: ADME, organism-based, Macaca fascicularis; conditions: in vivo; how it was run: as §1
# [14] = Half life in cynomolgus monkey at 0.1 mg/kg, po by LC-MS/MS analysis; format: ADME, organism-based, Macaca fascicularis; conditions: in vivo; how it was run: as §1
# [15] = Volume of distribution at steady state in Crl:CD(SD) rat at 0.1 mg/kg, iv by LC-MS/MS analysis; format: ADME, organism-based; conditions: in vivo, read-out: Vdss; how it was run: as §1
# [16] = Volume of distribution at steady state in cynomolgus monkey at 0.1 mg/kg, iv by LC-MS/MS analysis; format: ADME, organism-based, Macaca fascicularis; conditions: in vivo, read-out: Vdss; how it was run: as §1
# [17] = Oral bioavailability in Crl:CD(SD) rat at 0.1 mg/kg by LC-MS/MS analysis; format: ADME, organism-based; conditions: in vivo; how it was run: as §1
# Rattus norvegicus = test: Antiarthritic activity in bovine type 2 collagen-induced Lewis rat arthritis model at 0.1 mg/kg, po qd administered up to 27 days; format: functional, organism-based
# How it was run: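 Female Lewis rats were immunised with bovine type II collagen in incomplete Freund's adjuvant on days 0 and 7. Compound (0.03 or 0.1 mg/kg) or 0.5% methylcellulose was given orally once daily, days 0–27. Paw oedema/erythema was scored. Groups: n = 9–10 treated/control, normal n = 5. Mean ± SE, Steel test.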
# Cynomolgus monkey = test: Toxicity in unrestrained conscious cynomolgus monkey assessed as decrease in heart rate at 100 mg/kg, po administered as single dose measured after 4 to 24 hrs; format: organism-based, Macaca fascicularis; conditions: in vivo
# How it was run: (§2)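 Single oral dose of 1, 10 or 100 mg/kg to unrestrained conscious monkeys. Heart rate was followed from 4 to 24 h after dosing and its decrease expressed against the pretreatment value. Plasma concentration was sampled at 4 and 24 h.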
# [18] = Plasma concentration in unrestrained conscious cynomolgus monkey at 1 mg/kg, po measured at 4 hrs; format: ADME, organism-based, Macaca fascicularis; how it was run: as §2
# [19] = biological target: T3, Sphingosine 1-phosphate receptor 1 (Rattus norvegicus, UniProt P48303); test: Displacement of [33P]-S1P from rat S1P1 receptor after 60 mins by scintillation counting method
# [20] = biological target: T3, Sphingosine 1-phosphate receptor 1; test: Agonist activity at rat S1P1 receptor assessed as inhibition of forskolin-stimulated cAMP accumulation after 30 mins by ELISA; format: functional
# [21] = Cmax in bovine type 2 collagen-induced Lewis rat arthritis model at 0.1 mg/kg, po qd administered up to 27 days; format: ADME, organism-based; design: dose 0.1 mg/kg, route oral; conditions: in vivo
# [22] = biological target: T1, Sphingosine 1-phosphate receptor 2; test: Displacement of [33P]-S1P from human S1P2 receptor expressed in CHO-K1 cells after 60 mins by scintillation counting method; format: cell-based
# [23] = biological target: T2, Sphingosine 1-phosphate receptor 5; test: Displacement of [33P]-S1P from human S1P5 receptor expressed in CHO-K1 cells after 60 mins by scintillation counting method; format: cell-based
# [24] = biological target: Sphingosine 1-phosphate receptor 1 (Homo sapiens, UniProt P21453); test: Downregulation of human S1P1 receptor expressed in CHO-K1 cell membranes assessed as concentration required to induce downregulation of receptor by 90% by flow cytometric method; format: cell-based
# Sphingosine 1-phosphate receptor 1 (Homo sapiens, UniProt P21453), sequence (P21453 whole entry): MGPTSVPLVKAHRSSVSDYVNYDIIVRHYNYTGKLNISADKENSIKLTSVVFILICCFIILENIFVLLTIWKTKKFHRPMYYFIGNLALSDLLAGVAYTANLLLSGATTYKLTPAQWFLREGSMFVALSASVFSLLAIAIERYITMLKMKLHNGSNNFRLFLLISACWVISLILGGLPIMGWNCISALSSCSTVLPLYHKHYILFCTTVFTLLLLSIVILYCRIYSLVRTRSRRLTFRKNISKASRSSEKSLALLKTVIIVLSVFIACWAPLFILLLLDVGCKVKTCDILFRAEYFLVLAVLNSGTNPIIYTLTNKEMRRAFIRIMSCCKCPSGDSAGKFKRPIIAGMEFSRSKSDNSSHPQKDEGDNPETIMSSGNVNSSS
# T3 sequence (P48303 whole entry): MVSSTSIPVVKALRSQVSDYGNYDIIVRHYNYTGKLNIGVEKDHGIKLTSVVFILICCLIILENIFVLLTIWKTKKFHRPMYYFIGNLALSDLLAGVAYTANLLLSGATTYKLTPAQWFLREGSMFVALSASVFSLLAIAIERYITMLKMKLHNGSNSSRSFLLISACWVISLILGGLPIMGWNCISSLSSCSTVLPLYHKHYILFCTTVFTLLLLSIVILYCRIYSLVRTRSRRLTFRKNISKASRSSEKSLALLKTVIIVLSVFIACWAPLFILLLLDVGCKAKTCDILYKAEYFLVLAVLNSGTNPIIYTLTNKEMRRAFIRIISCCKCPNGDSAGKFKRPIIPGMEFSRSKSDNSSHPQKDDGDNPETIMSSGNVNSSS
# T1 sequence (O95136 whole entry): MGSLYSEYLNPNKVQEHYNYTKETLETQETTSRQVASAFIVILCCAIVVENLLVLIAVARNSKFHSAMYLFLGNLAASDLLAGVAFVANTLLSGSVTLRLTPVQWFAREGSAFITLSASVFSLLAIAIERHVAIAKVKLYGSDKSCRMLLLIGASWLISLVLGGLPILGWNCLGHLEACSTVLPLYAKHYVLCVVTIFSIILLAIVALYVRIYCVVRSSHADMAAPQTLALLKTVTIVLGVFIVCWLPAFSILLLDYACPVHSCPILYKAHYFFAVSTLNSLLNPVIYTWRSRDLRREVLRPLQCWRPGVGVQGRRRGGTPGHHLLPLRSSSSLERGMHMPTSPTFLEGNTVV
# T2 sequence (Q9H228 whole entry): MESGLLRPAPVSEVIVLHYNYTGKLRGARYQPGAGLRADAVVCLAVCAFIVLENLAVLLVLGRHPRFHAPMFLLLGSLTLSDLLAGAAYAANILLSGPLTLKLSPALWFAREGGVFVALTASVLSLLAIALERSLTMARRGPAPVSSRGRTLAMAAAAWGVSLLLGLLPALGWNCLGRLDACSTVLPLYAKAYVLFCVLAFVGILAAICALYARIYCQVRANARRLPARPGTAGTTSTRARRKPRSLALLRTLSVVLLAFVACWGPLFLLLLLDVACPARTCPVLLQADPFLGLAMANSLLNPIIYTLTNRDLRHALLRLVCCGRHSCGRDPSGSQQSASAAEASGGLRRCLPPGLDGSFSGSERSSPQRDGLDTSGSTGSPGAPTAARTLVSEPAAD
# Sphingosine 1-phosphate receptor 3, sequence (Q99500 whole entry): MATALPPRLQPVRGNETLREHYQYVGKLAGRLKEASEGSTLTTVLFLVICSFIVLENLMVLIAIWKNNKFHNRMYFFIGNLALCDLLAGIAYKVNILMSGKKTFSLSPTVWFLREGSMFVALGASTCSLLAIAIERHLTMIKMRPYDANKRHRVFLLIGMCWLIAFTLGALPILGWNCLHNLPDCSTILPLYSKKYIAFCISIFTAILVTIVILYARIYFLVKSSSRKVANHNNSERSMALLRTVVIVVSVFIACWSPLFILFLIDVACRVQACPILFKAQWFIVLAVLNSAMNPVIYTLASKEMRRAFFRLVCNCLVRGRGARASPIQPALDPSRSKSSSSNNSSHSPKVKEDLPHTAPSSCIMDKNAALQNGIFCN
compound,measurement,setting,value
CCCc1ccc(COc2ccc3c(c2)CCC(CN2CC(C(=O)O)C2)=C3C)c(OC)c1,pEC50,[1],< 4.52
same,Ratio EC50,Homo sapiens,> 30000
same,pEC50,[2],< 4.52
same,pEC50,[3],9.48
same,ED50,Mus musculus,0.029 mg/kg
same,clearance,[4],5.63 mL/min/kg
same,AUC(0-inf),[5],229 ng·h/mL
same,AUC(0-inf),[6],1640 ng·h/mL
same,AUC(0-inf),[7],1090 ng·h/mL
same,Cmax,[8],7.47 ng/mL
same,Cmax,[9],28.4 ng/mL
same,clearance,[10],1.06 mL/min/kg
same,half-life,[11],16 h
same,half-life,[12],17 h
same,half-life,[13],30 h
same,half-life,[14],29 h
same,Vd,[15],7.15 L/kg
same,Vd,[16],2.66 L/kg
same,bioavailability,[17],75.9%
same,Activity,Rattus norvegicus,Active
same,Activity,Cynomolgus monkey,Toxic
same,concentration at 4 h,[18],320 ng/mL
same,pKi,[19],9.11
same,pEC50,[20],10.54
same,Cmax,[21],21.5 nM
same,pKi,[22],< 5.26
same,pKi,[23],9.24
same,Activity,[24],25 nM
